Screening data from PubChem BioAssay.
Hits are enriched below; roughly 1.8% of the tested compounds scored in any of these assays.
MLLE-PAM2 inh = blocks PAM2 peptide binding to the PABP1 MLLE domain; P11940; GST-MLLE / FITC-PAM2 fluorescence polarization; inhibition, % at 20 µM; 360,000 compounds, 0.36% hits; AID 588489; in the data active means inhibition above about 35%, passing the limit was not always enough;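 further: plate controls were DMSO wells with GST-MLLE for no effect and wells lacking GST-MLLE protein for full effect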
eIF4H inh = inhibitors of RNA binding by human eIF4H; eIF4H fluorescence polarization binding assay; inhibition, % at 35 µM; 290,000 compounds, 0.94% hits;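 further: calls also rest on retests at 20 µM and on dose response follow-up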
SKN-1 block = blocks SKN-1 activity in C. elegans. inhibition, % at 21.8 µM. 360,000 compounds, 0.49% hits. C. elegans VP596 Pgst-4::GFP/RFP ratio, acrylamide-induced, 24 h. AID 624304;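 active means interference check ratio from 0.5 to 1.5 plus GFP to RFP signal ratio inhibition reaching or exceeding a fixed threshold, cut at about 30% in these data, passing the limit was not always enough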
MT1-MMP act inh = MT1-MMP (human) activation inhibition; P50281; HT1080 RFP-PRO-GFP cells, GFP/RFP ratio fluorescence, overnight; percent of plate control window, DMSO zero; GFP/RFP ratio change, % at 20 µM; 360,000 compounds, 0.061% hits;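 active means GFP/RFP ratio change of at least 30% with cell ATP level not reduced by more than half and red fluorescence within 50% of control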
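Assay system: HT1080 RFP-PRO-GFP cells | Dosing: 20 µM single dose, 1% DMSO | Incubation: Cells overnight before dosing, compound overnight, 37 °C, 5% CO2 | Evaluation: GFP/RFP fluorescence ratio | Control set: DMSO-only wells and HT1080 RFP-L50D-GFP cell wells as references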
PABP polyA inh = PABP-poly(A) binding inhibition | 290,000 compounds, 1% hits | calls only at 35 µM | AID 2014 | PABP-poly(A) RNA binding, fluorescence polarization;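 further: calls also rest on retests at 20 µM and on dose response follow-up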
Active calls of the source: *. Unless noted, how the calls were made is not given here.

Results for Cc1nn2c3c(cnc2c1-c1ccc(Cl)cc1)C(=O)CC(c1ccco1)C3 (stereo unspecified) ?
MLLE-PAM2 inh: -2; eIF4H inh: 61*; SKN-1 block: -1; MT1-MMP act inh: 0; PABP polyA inh: active

How did CCOc1ccc(N2CSC3=C(C#N)C(c4ccco4)CC(=O)N3C2)cc1 (stereo unspecified) do in these assays?
MLLE-PAM2 inh: -5; eIF4H inh: 92*; SKN-1 block: -3; MT1-MMP act inh: 2; PABP polyA inh: active

Results for O=C(O)CCCCCN1C(=O)/C(=C\c2ccncc2)SC1=S ?
MLLE-PAM2 inh: 32; eIF4H inh: -9; SKN-1 block: 11; MT1-MMP act inh: 1; PABP polyA inh: inactive

How did Cc1cc(=O)n(-c2ccc(C(=O)O)cc2)[nH]1 do in these assays?
MLLE-PAM2 inh: 8; eIF4H inh: 65*; SKN-1 block: 3; MT1-MMP act inh: 9; PABP polyA inh: active

How did O=c1cccc(-c2cccc3ccccc23)o1 do in these assays?
SKN-1 block: 6; MT1-MMP act inh: -4

How did O=C(Oc1ccc2c(c1)OCO2)c1cc2c(s1)CCC2 do in these assays?
MLLE-PAM2 inh: 0; eIF4H inh: 98*; SKN-1 block: -7; MT1-MMP act inh: 8; PABP polyA inh: active

Results for Cc1cccnc1Nc1nc(-c2ccc(O)cc2)cs1 ?
MLLE-PAM2 inh: 21; eIF4H inh: -2; SKN-1 block: 7; MT1-MMP act inh: 4; PABP polyA inh: inactive

Results for Cc1ccc(C2C3CN(C(C)C)CC=C3C(C#N)=C(N)C2(C#N)C#N)cc1 (stereo unspecified) ?
MLLE-PAM2 inh: 151; eIF4H inh: inconclusive; SKN-1 block: 14; MT1-MMP act inh: -200; PABP polyA inh: inconclusive

Results for Cc1ccccc1NC(=O)/C(C#N)=C\c1cc(C)n(-c2ccc(C(=O)O)cc2)c1C ?
MLLE-PAM2 inh: -14; eIF4H inh: inconclusive; SKN-1 block: 6; MT1-MMP act inh: 0; PABP polyA inh: active

What do the screens show for `CCN1CCc2c(sc(NC(=O)c3ccc(S(=O)(=O)N(CC)c4ccccc4)cc3)c2C(N)=O)C1`?
MLLE-PAM2 inh: -78; eIF4H inh: 32; SKN-1 block: 3; MT1-MMP act inh: -45; PABP polyA inh: inactive

How did CCOc1ccc(C(=O)N/N=C/c2ccc(-c3ccc(S(=O)(=O)Nc4ncccn4)cc3)o2)cc1 do in these assays?
MLLE-PAM2 inh: -1; eIF4H inh: 69*; SKN-1 block: 2; MT1-MMP act inh: 5; PABP polyA inh: active

How did Cc1ccc(C)n1-c1ccc(N2CCOCC2)nc1 do in these assays?
MLLE-PAM2 inh: 28; eIF4H inh: 71*; SKN-1 block: 12; MT1-MMP act inh: -4; PABP polyA inh: active

How did CCCSc1nnc(N2C(=O)C(O)=C(C(=O)c3ccco3)C2c2ccccc2F)s1 (stereo unspecified) do in these assays?
MLLE-PAM2 inh: 19; eIF4H inh: inconclusive; SKN-1 block: 4; MT1-MMP act inh: -45; PABP polyA inh: active

How did COc1cc(C)c(Cl)cc1S(=O)(=O)n1cnc(C)c1 do in these assays?
MLLE-PAM2 inh: -10; eIF4H inh: -10; SKN-1 block: 12; MT1-MMP act inh: -1; PABP polyA inh: inactive

What do the screens show for `COC(=O)c1ccc(CC2(C)C(=O)Nc3ccc(-c4cccc(C(F)(F)F)c4)cc32)o1` (stereo unspecified)?
MLLE-PAM2 inh: -1; SKN-1 block: 39*; MT1-MMP act inh: 3

Results for Cc1ccccc1N1CCN(C2=NC(=O)/C(=C/c3cn[nH]c3-c3ccccc3)S2)CC1 ?
MLLE-PAM2 inh: -3; eIF4H inh: inconclusive; SKN-1 block: 9; MT1-MMP act inh: 1; PABP polyA inh: active

How did COc1ccc2cc(C3=CC(=O)CCC3)ccc2c1 do in these assays?
MLLE-PAM2 inh: -6; SKN-1 block: -3; MT1-MMP act inh: 3

Results for N#Cc1c(-c2ccco2)cc(-c2ccc(F)cc2)nc1N ?
MLLE-PAM2 inh: -63; eIF4H inh: 62*; SKN-1 block: 2; MT1-MMP act inh: -13; PABP polyA inh: active

What do the screens show for `O=C(COc1ccc(Cl)cc1)Nc1nnc(-c2ccco2)o1`?
MLLE-PAM2 inh: 9; eIF4H inh: -5; SKN-1 block: 9; MT1-MMP act inh: 10; PABP polyA inh: inactive

What do the screens show for `CC(C)N(C(=O)Nc1ccc2nsnc2c1)C(C)C`?
eIF4H inh: 101*; PABP polyA inh: active

Results for CC(C)Cn1c(N)c(C(=O)COC(=O)c2cc(C3CC3)nc3ccccc23)c(=O)n(C)c1=O ?
eIF4H inh: -12; PABP polyA inh: active

How did Clc1ccc(OCc2nc(-c3ccncc3)no2)c(Br)c1 do in these assays?
MLLE-PAM2 inh: -1; eIF4H inh: -9; SKN-1 block: 51*; MT1-MMP act inh: -1; PABP polyA inh: inactive

Results for CCCC1=NN2C(=N)/C(=C\c3ccc(SCc4ccco4)o3)C(=O)N=C2S1 ?
MLLE-PAM2 inh: -45; eIF4H inh: inconclusive; SKN-1 block: 44*; MT1-MMP act inh: -66; PABP polyA inh: inconclusive

How did COc1ccc(CCNc2ccc(C)cc2)cc1 do in these assays?
MLLE-PAM2 inh: 12; eIF4H inh: 4; SKN-1 block: 12; MT1-MMP act inh: 9; PABP polyA inh: inactive

How did O=C(COC(=O)COc1ccc2c(c1)CCC2)Nc1ccccc1C(F)(F)F do in these assays?
MLLE-PAM2 inh: 0; SKN-1 block: 6; MT1-MMP act inh: -4

What do the screens show for `O=C(NCC1COc2ccccc2O1)c1ccc(Br)s1` (stereo unspecified)?
MLLE-PAM2 inh: 8; eIF4H inh: 1; SKN-1 block: 2; MT1-MMP act inh: -1; PABP polyA inh: inactive

What do the screens show for `COc1ccc(CC(=O)N2CCCC(C)C2)cc1` (stereo unspecified)?
MLLE-PAM2 inh: 9; eIF4H inh: 2; SKN-1 block: 37*; MT1-MMP act inh: -2; PABP polyA inh: inactive

What do the screens show for `CC(C)NC(=O)N1Cc2cc(C(=O)NC3CCC3)nc(-c3cccc(-c4cncnc4)c3)c2[C@H]1CCO`?
SKN-1 block: 6; MT1-MMP act inh: 3

How did Cc1cc(C)n2cc(CSc3nnc(N)s3)nc2n1 do in these assays?
MLLE-PAM2 inh: 40*; eIF4H inh: -4; SKN-1 block: -17; MT1-MMP act inh: 0; PABP polyA inh: inactive

Results for O=C1c2ccccc2C(=O)N1c1cccc2cccnc12 ?
MLLE-PAM2 inh: 11; eIF4H inh: 64*; SKN-1 block: 5; MT1-MMP act inh: -4; PABP polyA inh: inactive

Results for CC(=O)c1ccc(OC2(C)CCN(Cc3cc4ccccc4[nH]3)C2)cc1 (stereo unspecified) ?
MLLE-PAM2 inh: -10; SKN-1 block: -5; MT1-MMP act inh: 3

How did CCn1c(CSc2nnc(-c3ccncc3)n2CCOC)nc2cc(C(=O)O)ccc21 do in these assays?
MLLE-PAM2 inh: -6; eIF4H inh: 31; SKN-1 block: 38*; MT1-MMP act inh: 22; PABP polyA inh: inactive

What do the screens show for `CCOc1ccc(NC(=O)C2CCC(C)(C(=O)O)C2(C)C)cc1` (stereo unspecified)?
MLLE-PAM2 inh: -5; eIF4H inh: 130*; SKN-1 block: -14; MT1-MMP act inh: 5; PABP polyA inh: inconclusive
